# APJ antagonist: APJ receptor antagonism; AID 2521; P35414; inhibition, % at 20 µM; CHO-K1 APJ beta-arrestin complementation, luminescence; 330,000 compounds, 0.32% hits;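 active means inhibition above about 40% at 20 µM, limit read from the data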;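 further: cells challenged with 10 nM apelin-13 agonist together with compound; plate controls were apelin-13 plus DMSO wells for no effect and DMSO wells lacking apelin-13 for full effect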
# EBI2 block: blocks human EBI2 receptor beta-arrestin signaling; P32249; EBI2 beta-arrestin recruitment, luminescence, 7a,25-OHC stimulated; inhibition, % at 5 µM; 360,000 compounds, 0.81% hits; AID 651636; in the data active means inhibition above about 38%;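 further: enzyme fragment complementation signal reports receptor beta-arrestin coupling in cells; 0% = agonist plus DMSO wells and 100% = wells without agonist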
# CXCR6 block: inhibitors of human CXCR6 receptor; 360,000 compounds, 0.36% hits; O00574; inhibition, % at 20 µM; CHO-K1 PathHunter CXCR6 beta-arrestin, luminescence; AID 602244; in the data active means inhibition above about 34%, passing the limit was not always enough;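 further: antagonist mode with CXCL16 agonist at 10 nM final; 0% = 10 nM CXCL16 with DMSO and 100% = unstimulated wells without agonist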
# Target sequence (O00574 whole entry, looked up): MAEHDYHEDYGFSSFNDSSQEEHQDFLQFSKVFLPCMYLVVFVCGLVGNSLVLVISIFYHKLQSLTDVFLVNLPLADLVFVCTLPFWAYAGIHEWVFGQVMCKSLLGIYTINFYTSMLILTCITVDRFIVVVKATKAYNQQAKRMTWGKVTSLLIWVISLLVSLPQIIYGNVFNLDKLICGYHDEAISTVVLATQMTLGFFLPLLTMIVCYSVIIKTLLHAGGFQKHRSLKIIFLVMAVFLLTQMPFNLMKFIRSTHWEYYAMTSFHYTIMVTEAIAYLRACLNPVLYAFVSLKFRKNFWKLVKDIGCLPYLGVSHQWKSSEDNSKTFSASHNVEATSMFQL
# APJ agonist: activates the human apelin receptor APJ | P35414 | CHO-K1 APJ PathHunter beta-arrestin, luminescence; 0% DMSO wells, 100% apelin | activation, % at 20 µM | 330,000 compounds, 0.11% hits | AID 2520;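 active means activation more than six SD over the plate average, tested at 20 µM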;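 further: 0% = DMSO alone and 100% = apelin-13 at 10 nM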
#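 assay system = CHO-K1 APJ beta-arrestin complementation cell line | input = cell density 1000 per well | dosing = compound 20 µM once, DMSO 1% | timing = compound 90 min 25 °C, reagent 1 h | measured by = luminescence from split beta-galactosidase complementation, Galacton Star/Emerald II substrate | read-out basis = APJ agonist activity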
# CCR6 antagonist: CCR6 (human) receptor antagonism. CHO-K1 CCR6 PathHunter beta-arrestin, luminescence, CCL20-stimulated. inhibition, % at 20 µM. 340,000 compounds, 0.49% hits;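 active means compounds whose inhibition of the agonist-driven luminescence signal at 20 µM reaches about 50%, limit read from the data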;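 further: cells stimulated with CCL20 at 14 nM final; plate controls were DMSO with CCL20 for no effect and DMSO without agonist for full effect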
# APJ antag conf: confirmation of human APJ apelin receptor antagonists; shares compounds with APJ antagonist; APJ beta-arrestin recruitment, luminescence, antagonist mode; inhibition, % at 20 µM; 950 compounds, 66% hits; in the data active means inhibition above about 50%
# CXCR6 confirm: CXCR6 antagonism confirmation, single concentration; shares compounds with CXCR6 block; CHO-K1 CXCR6 PathHunter beta-arrestin, luminescence; inhibition, % at 20 µM; 700 compounds, 65% hits; AID 602409;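 active means mean inhibition over four retests above 40%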;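 further: receptor stimulated with 10 nM CXCL16 agonist; beta-galactosidase fragment complementation upon beta-arrestin recruitment to receptor; plate controls were CXCL16 plus DMSO for no effect and DMSO without CXCL16 for full effect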
# EBI2 conf: confirmation of human EBI2 receptor antagonists; shares compounds with EBI2 block; EBI2 beta-arrestin luminescence, 7a,25-OHC antagonism; 2,400 compounds, 29% hits; AID 651997; inhibition, % at 5 µM;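 active means inhibition of at least 50%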
# EBI2 agonist: EBI2 agonism counter-screen; 2,400 tested, under 10 active; activation, % at 5 µM; shares compounds with EBI2 block; AID 652000; EBI2-expressing cells, agonist mode, luminescence, 60 min; 0% vehicle, 100% 7α,25-dihydroxycholesterol control;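 active means activation of at least 50%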
# bGal cs: inhibits E. coli beta-galactosidase, counter-screen for EBI2 antagonists; shares compounds with EBI2 block; 2,400 compounds, 1% hits; inhibition, % at 5 µM; purified beta-galactosidase, luminescent Galacton Star, 15 min;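 active means replicate-average signal at least 3 plate SD below neutral wells, shown as high inhibition, flagging enzyme-inhibiting false positives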;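 further: 0% = DMSO wells with enzyme and 100% = wells lacking enzyme; higher means stronger loss of beta-gal luminescence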
# The depositor's hits bear a star; . = not tested or not shown. This is a sample that favours compounds with a hit; in the whole collection about 1.5% have one here.
SMILES,APJ antagonist,EBI2 block,CXCR6 block,APJ agonist,CCR6 antagonist,CXCR6 confirm,others
CCc1ccc(NC(=O)c2nc(S(=O)(=O)Cc3ccccc3)ncc2Cl)cc1,-9,39,82*,1,.,80*,
CCCCC(=O)N(C)c1c(C)nc2ccc(C(=O)Nc3cccc(OC)c3)cn12,.,0,-1,.,.,.,
CCCc1cc(NCc2ccccn2)n2c(nc3ccccc32)c1C#N,-20,-38,59*,3,2,-1,
O=C(NC(=S)Nc1ccccn1)c1cc(-c2ccccc2)nc2ccccc12,-1,10,18,-1,19,.,
COc1ccc(C(=O)NCC(=O)N2CCN(c3ccc(F)cc3)CC2)cc1,12,-16,-4,2,8,.,
FC(F)(F)c1cnc(NNC(=S)Nc2cccnc2)c(Cl)c1,63*,20,71*,-7,87*,67*,APJ antag conf=65*
Fc1ccc(NC(=S)Nc2nccs2)cc1,46*,2,53*,-8,49,78*,APJ antag conf=62*
COc1cccc(NC(=O)CN(C)C(=O)c2cc(S(=O)(=O)N3CCCCCC3)ccc2OC)c1,8,7,-3,-6,5,.,
CCOc1ccc(CCNC(=O)CN2C(=O)NC(CCSC)C2=O)cc1OCC (configuration not stated),-8,0,1,-4,-2,.,
CCS(=O)(=O)c1ncc(Cl)c(C(=O)Nc2ccc(S(=O)(=O)N3CCCC(C)C3)cc2)n1 (configuration not stated),78*,50*,87*,-8,94*,78*,APJ antag conf=104*
CC1=CC(C)(C)Nc2ccc(OC(=O)c3cccnc3)cc21,39,-16,21,-8,29,.,
CCOc1ccc(S(=O)(=O)N2CCN(C(=O)c3cc4c(s3)CCCC4)CC2)cc1,-1,22,5,2,47,.,
CC1(C)OC(=O)C2=C(C[C@@H](CCOCc3ccccc3)O[C@H]2c2ccc(F)cc2)O1,.,5,-2,.,.,.,
c1ccc(-c2nnc3sc(-c4ccncc4)nn23)cc1,10,6,-5,-5,-7,.,
Cn1c(=O)n(C)c2cc([N+](=O)[O-])c(N3CCN(C(=O)c4cccc(Cl)c4)CC3)cc21,53*,27,52*,-13,65*,46*,APJ antag conf=84*
O=C(Cc1cccs1)Nc1ccccc1F,10,5,-6,-3,9,.,
NC(=O)c1ccccc1NCC(=O)c1ccc(Cl)cc1,101*,16,80*,-16,105*,46*,APJ antag conf=136*
COc1ccccc1C(=O)NNC(=S)NC(=O)c1cccs1,42*,3,53*,-6,.,58*,APJ antag conf=68*
CCOc1ccc(N(CC(=O)NC2CCCCC2)C(=O)CCC(=O)Nc2nccs2)cc1,5,0,5,-2,11,.,
O=[N+]([O-])c1ccc(Sc2cccc3cccnc23)cc1,-4,4,0,-3,-8,.,
O=C1CCC(C(=O)OCc2nnc(-c3ccccc3)o2)=NN1,3,-13,11,4,-3,.,
Cc1cc(C)c(S(=O)(=O)/N=C2\C=C(NS(=O)(=O)c3ccccc3)C(=O)c3ccccc32)c(C)c1,29,9,31,-5,38,.,
COC(=O)c1ccc2c(c1)C(C)(C)C(/C=C/c1ccccc1O)=[N+]2C,63*,16,68*,1,89*,93*,APJ antag conf=124*
CSc1ccc(C(=S)N2CCN(C)CC2)cc1,13,-3,3,2,-8,.,
CCCOc1ccc(C(=O)NNC(=S)NC(=O)c2ccccc2)cc1,36,0,47*,-3,65*,33,
SMILES,APJ antagonist,EBI2 block,CXCR6 block,APJ agonist,CCR6 antagonist,CXCR6 confirm,others
NNC(=S)Nc1ccc(C(F)(F)F)cc1Cl,-12,-1,47*,1,31,7,
CCCCNC(=O)C[C@@H]1C[C@@]2(C(=O)OC)CC(C)(C)CC=C2N(Cc2ccc3c(c2)OCO3)C1=O,.,11,.,.,.,.,
Cc1c(CCCl)c(Cl)n2c(nc3ccccc32)c1C#N,.,67*,44*,.,63*,40,
O=[N+]([O-])c1c(NCCCO)cc(Sc2ccc(Cl)cc2)c2nonc12,.,33,77*,.,98*,96*,
CC1(C)CC(=O)C(C=Nc2ccc(C(=O)c3ccccc3)cc2N=CC2=C(O)CC(C)(C)CC2=O)=C(O)C1,120*,74*,103*,-18,111*,114*,APJ antag conf=156*;EBI2 conf=93*;EBI2 agonist=-6;bGal cs=83*
Cc1cnc(CNC(=O)c2csc([C@H]3C[C@H](O)[C@@H](CO)O3)n2)cn1,.,-3,6,.,.,.,
CCOC(=O)CN1C(=O)S/C(=C/c2ccc(OC)c([N+](=O)[O-])c2)C1=O,10,2,9,1,15,.,
O=C(C#Cc1cccc([N+](=O)[O-])c1)c1ccccc1,31,19,72*,10,.,71*,
Cc1ccccc1N(CC(=O)NCC1CCCO1)C(=O)C1(C)CC(=O)N=C2C=CC=CN21 (configuration not stated),14,-7,47*,-5,6,20,
COc1ccc(-c2c(C(=O)c3ccccc3)[nH]c(N)c2C(=O)c2ccc(Br)cc2)cc1OC,.,42*,61*,.,.,65*,EBI2 conf=41;EBI2 agonist=-2;bGal cs=0
C/C(=N\NC(=O)COc1ccccc1-c1ccccc1)c1ccccn1,62*,62*,66*,-10,89*,102*,APJ antag conf=88*;EBI2 conf=71*;EBI2 agonist=-1;bGal cs=5
O=C(NNS(=O)(=O)c1cc(Cl)cc(Cl)c1)c1sccc1-n1cccc1,10,-15,0,1,2,.,
Cc1ccc(S(=O)(=O)NC2=C(N3CCN(c4ccccc4F)CC3)C(=O)c3ccccc3C2=O)cc1,-45,-15,24,-2,37,.,
CN(CCO)c1cc(Sc2nc3ccccc3s2)c2nonc2c1[N+](=O)[O-],97*,25,99*,-9,113*,109*,APJ antag conf=107*
COc1ccc(CCNC(=O)/C=C/c2ccc(C)cc2)cc1OC,7,34,-2,-4,-13,.,
CCCC/C=C1/CCC(CN(C)C)C1=O (configuration not stated),.,-1,34*,.,52*,48*,

# Source: PubChem
